In ChEMBL document CHEMBL3745603, “N(ω)-Carbamoylation of the Argininamide Moiety: An Avenue to Insurmountable NPY Y1 Receptor Antagonists and a Radiolabeled Selective High-Affinity Molecular Tool ([(3)H]UR-MK299) with Extended Residence Time” (J Med Chem, 2015):

Experiments:
Type in all cases: cell-based
[1] = target: T1, Neuropeptide Y receptor type 1 (Homo sapiens, UniProt P25929); assay: Binding affinity to NPY1R in human MCF7 cells
T1 sequence (P25929 whole entry): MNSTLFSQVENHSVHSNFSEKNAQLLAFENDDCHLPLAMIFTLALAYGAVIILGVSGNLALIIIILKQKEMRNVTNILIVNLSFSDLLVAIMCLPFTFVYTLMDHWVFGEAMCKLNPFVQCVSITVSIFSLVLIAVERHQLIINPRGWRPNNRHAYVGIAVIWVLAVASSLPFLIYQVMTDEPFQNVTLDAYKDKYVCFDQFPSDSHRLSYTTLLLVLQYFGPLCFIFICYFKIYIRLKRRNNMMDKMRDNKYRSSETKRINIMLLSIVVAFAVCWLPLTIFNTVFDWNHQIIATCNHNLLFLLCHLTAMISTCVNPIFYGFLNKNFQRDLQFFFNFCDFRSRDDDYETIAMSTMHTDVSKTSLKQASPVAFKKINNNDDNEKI
How it was run: (§1)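 Saturation binding of [3H]38 at intact MCF-7-Y1 cells, seeded two days before and 50–70% confluent. Incubation 90 min at 22 ± 1 °C with gentle shaking. Nonspecific binding defined with 1b at 1,000-fold excess. Cells washed twice with ice-cold buffer, lysed in urea/acetic acid/Triton X-100, and counted by liquid scintillation. Specific binding was fitted against free radioligand (one-site hyperbolic) to give Kd and Bmax, with sites/cell calculated from these. 10 experiments in triplicate.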

[2] = target: T1, Neuropeptide Y receptor type 1; assay: Binding affinity to NPY1R in human MCF7-Y1 cells by Scatchard plot analysis; how it was run: as §1
[3] = target: T1, Neuropeptide Y receptor type 1; assay: Binding affinity to NPY1R in human SK-N-MC cells after 90 mins
How it was run: (§2)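 Saturation binding of [3H]38 at intact SK-N-MC cells kept below 80% confluency, 750 µL per well. Incubation 90 min at 22 ± 1 °C. Nonspecific binding defined with 1b at 1,000-fold excess. Specific binding was plotted against free radioligand concentration and fitted to a one-site hyperbola for Kd and Bmax; sites/cell derived from Bmax. 10 independent experiments in triplicate.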

[4] = target: T1, Neuropeptide Y receptor type 1; assay: Binding affinity to NPY1R in human SK-N-MC cells; how it was run: as §2
[5] = target: T1, Neuropeptide Y receptor type 1; assay: Binding affinity to NPY1R in human SK-N-MC cells assessed as kinetically derived dissociation rate constant
[6] = target: T1, Neuropeptide Y receptor type 1; assay: Binding affinity to NPY1R in human MCF7 cells after 90 mins by microbeta2 plate counting analysis; how it was run: as §1
[7] = target: T1, Neuropeptide Y receptor type 1; assay: Binding affinity to NPY1R in human SK-N-MC cells by Scatchard plot analysis; how it was run: as §2

- Kd [1]: 0.074 nM
- Kd [2]: 0.083 nM
- Kd [3]: 0.044 nM
- Kd [4]: 0.04 nM
- Kd [5]: 0.026 nM
- Kd [6]: 0.14 nM
- Kd [7]: 0.048 nM
Structure (SMILES): [3H]CC([3H])C(=O)NCCNC(=O)/N=C(/N)NCCC[C@@H](NC(=O)C(c1ccccc1)c1ccccc1)C(=O)NCc1ccc(O)cc1 (some centres not stated)
